Results reported in ChEMBL document CHEMBL1139132, “N-caffeoylphenalkylamide derivatives as bacterial efflux pump inhibitors” (2007).
Converted amounts (≈) assume the structure as drawn.

Legend:
Type in all cases: functional
Staphylococcus aureus [1] = assay: Inhibition of NorA pump in fluoroquinolone-resistant Staphylococcus aureus SA1199B assessed as drug level causing reduction of Norfloxacin MIC
Method in brief: (§1)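 SA-1199B, which overexpresses NorA, tested by dilution MIC. Norfloxacin MIC measured with and without added test agent. Potentiation expressed as the fold reduction of the norfloxacin MIC relative to norfloxacin alone, at the stated agent concentration.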

Staphylococcus aureus [2] = assay: Antimicrobial activity against fluoroquinolone-resistant Staphylococcus aureus SA1199B
Method in brief: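 S. aureus SA-1199B, which overexpresses the NorA MDR efflux pump. MIC determined by the standard dilution method for aerobically growing bacteria.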

Staphylococcus aureus [3] = assay: Inhibition of NorA pump in fluoroquinolone-resistant Staphylococcus aureus SA1199B assessed as drug level causing 2-fold reduction of Norfloxacin MIC; method in brief: as §1
Staphylococcus aureus [4] = assay: Inhibition of NorA pump in fluoroquinolone-resistant Staphylococcus aureus SA1199B assessed as drug level causing 8-fold reduction of Norfloxacin MIC; method in brief: as §1
Staphylococcus aureus [5] = assay: Inhibition of NorA pump in fluoroquinolone-resistant Staphylococcus aureus SA1199B assessed as drug level causing 4-fold reduction of Norfloxacin MIC; method in brief: as §1
Staphylococcus aureus [6] = assay: Inhibition of NorA pump in fluoroquinolone-resistant Staphylococcus aureus SA1199B assessed as drug level causing 16-fold reduction of Norfloxacin MIC; method in brief: as §1

## COc1ccc(CCC(=O)NCCc2ccc(O)c(O)c2)cc1OC
Staphylococcus aureus [1]
  Activity: 290 µM

## CCn1cc(C(=O)O)c(=O)c2cc(F)c(N3CCNCC3)cc21 [NORFLOXACIN]
Staphylococcus aureus [2]
  MIC: 100 µM (≈ 31.9 µg/mL)

## COc1ccc(/C=C/C(=O)NCCc2ccc(OC)c(OC)c2)cc1OC
Staphylococcus aureus [3]
  Activity: 54 µM
Staphylococcus aureus [4]
  Activity: 162 µM

## COc1ccc(/C=C/C(=O)NCCc2cc(O)c(O)c(O)c2)cc1OC
Staphylococcus aureus [2]
  MIC: 356 µM (≈ 128 µg/mL)
Staphylococcus aureus [1]
  Activity: 56 µM

## COc1cc(/C=C/C(=O)NCCc2ccc(O)c(O)c2)cc(OC)c1OC
Staphylococcus aureus [5]
  Activity: 268 µM

## COC(=O)[C@H]1[C@H]2C[C@@H]3c4[nH]c5cc(OC)ccc5c4CCN3C[C@H]2C[C@@H](OC(=O)c2cc(OC)c(OC)c(OC)c2)[C@@H]1OC [RESERPINE]
Staphylococcus aureus [4]; Staphylococcus aureus, SA1199B
  MIC: 33 µM (≈ 20.1 µg/mL)

## O=C(/C=C/c1ccc(O)c(O)c1)NCCc1ccc(O)c(O)c1
Staphylococcus aureus [4]
  Activity: 317 µM
Staphylococcus aureus [2]
  MIC: ≥ 406 µM
Staphylococcus aureus [5]
  Activity: 63 µM

## COc1ccc(/C=C/C(=O)NCCc2ccccc2)cc1OC
Staphylococcus aureus [5]
  Activity: 322 µM

## COc1ccc(/C=C/C(=O)NCCc2c[nH]c3ccccc23)cc1OC
Staphylococcus aureus [4]
  Activity: 57 µM
Staphylococcus aureus [2]
  MIC: > 366 µM
Staphylococcus aureus [6]
  Activity: 286 µM
Staphylococcus aureus [5]
  Activity: 29 µM

## O=C(/C=C/c1ccccc1)NCCc1ccc(O)c(O)c1
Staphylococcus aureus [2]
  MIC: > 452 µM
Staphylococcus aureus [6]
  Activity: 353 µM
Staphylococcus aureus [5]
  Activity: 70 µM

## COc1ccc(/C=C/C(=O)NCCc2ccc(O)c(O)c2)cc1OC
Staphylococcus aureus [4]
  Activity: 292 µM
Staphylococcus aureus [5]
  Activity: 146 µM
